{"source": "ChEMBL document CHEMBL3045036", "about": "“Chemical composition, plant genetic differences, and antifungal activity of the essential oil of Helichrysum italicum G. Don ssp. microphyllum (Willd) Nym” (2003)", "assay_type_in_all_cases": "functional", "key": {"[1]": {"tested_on": "Fusarium oxysporum f. sp. lycopersici", "test": "Fungicidal activity against Fusarium oxysporum f. sp. Lycopersici", "summary_of_the_method": "(§1)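 Broth microdilution MIC. Essential oil stock of 1 mg/mL was made in sterile broth with 50% ethanol, then serially diluted in 100 µL potato dextrose broth per well. Each well received 1 µL fungal suspension (~1 × 10^5 cells). Incubation matched the paper-disc test: several days at 24 °C. Growth and medium sterility were checked for each strain.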"}, "[2]": {"tested_on": "Rhizoctonia solani", "test": "Fungicidal activity against Rhizoctonia solani", "summary_of_the_method": "as §1"}, "[3]": {"tested_on": "Zymoseptoria tritici", "test": "Fungicidal activity against Zymoseptoria tritici", "summary_of_the_method": "as §1"}, "[4]": {"tested_on": "Fusarium graminearum", "test": "Fungicidal activity against Fusarium graminearum", "summary_of_the_method": "as §1"}, "[5]": {"tested_on": "Botrytis cinerea", "test": "Fungicidal activity against Botryotinia fuckeliana", "summary_of_the_method": "as §1"}, "[6]": {"tested_on": "Pyricularia oryzae", "test": "Fungicidal activity against Magnaporthe oryzae", "summary_of_the_method": "as §1"}, "[7]": {"tested_on": "Globisporangium ultimum", "test": "Fungicidal activity against Pythium ultimum", "summary_of_the_method": "as §1"}, "[8]": {"tested_on": "Phytophthora capsici", "test": "Fungicidal activity against Phytophthora capsici", "summary_of_the_method": "as §1"}, "[9]": {"tested_on": "Athelia rolfsii", "test": "Fungicidal activity against Athelia rolfsii", "settings": "Agroathelia rolfsii", "summary_of_the_method": "as §1"}, "[10]": {"tested_on": "Cercospora beticola", "test": "Fungicidal activity against Cercospora beticola", "summary_of_the_method": "as §1"}, "[11]": {"tested_on": "Helminthosporium", "test": "Fungicidal activity against Helminthosporium oryzae", "summary_of_the_method": "as §1"}}, "data": [{"smiles": "CCCCNC(=O)n1c(NC(=O)OC)nc2ccccc21", "note": "[BENOMYL]", "values": [{"measurement": "MIC", "setting": "[1]", "result": 1.5, "unit": "µg/mL"}, {"measurement": "MIC", "setting": "[2]", "result": 6.2, "unit": "µg/mL"}, {"measurement": "MIC", "setting": "[3]", "result": 0.6, "unit": "µg/mL"}, {"measurement": "MIC", "setting": "[4]", "result": 0.6, "unit": "µg/mL"}]}, {"smiles": "CCOC(=O)C1(C)OC(=O)N(c2cc(Cl)cc(Cl)c2)C1=O", "note": "(stereo unspecified) [CHLOZOLINATE]", "values": [{"measurement": "MIC", "setting": "[5]", "result": 3.1, "unit": "µg/mL"}]}, {"smiles": "CO/N=C(\\C(=O)OC)c1ccccc1COc1ccccc1C", "note": "[KRESOXYM-METHYL]", "values": [{"measurement": "MIC", "setting": "[6]", "result": 1.5, "unit": "µg/mL"}]}, {"smiles": "COCC(=O)N(c1c(C)cccc1C)C(C)C(=O)OC", "note": "(stereo unspecified) [METALAXYL]", "values": [{"measurement": "MIC", "setting": "[7]", "result": 0.6, "unit": "µg/mL"}, {"measurement": "MIC", "setting": "[8]", "result": 1.5, "unit": "µg/mL"}]}, {"smiles": "FC(F)C(F)(F)OCC(Cn1cncn1)c1ccc(Cl)cc1Cl", "note": "(stereo unspecified) [TETRACONAZOLE]", "values": [{"measurement": "MIC", "setting": "[9]", "result": 25, "unit": "µg/mL"}, {"measurement": "MIC", "setting": "[10]", "result": 1.5, "unit": "µg/mL"}, {"measurement": "MIC", "setting": "[11]", "result": 0.1, "unit": "µg/mL"}]}]}
